# From ChEMBL document CHEMBL4689842, “EUbOPEN Chemogenomics Library wave 1” (2021)
# Tested on: U2OS
# Assay: Multiplex assay against U2OS
# Assay type: toxicity, cell-based
# Details: human
# Procedure, shortened: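 With compound added, live cells were imaged on a CQ1 microscope at 37°C and 5% CO2; staining with Hoechst33342, BioTracker Green Microtubule Cytoskeleton Dye, MitoTracker Red and Annexin V Alexa Fluor 680 had been done at seeding. The CellPathfinder machine-learning gating scheme split cells into Hoechst high-intensity objects or normal cells, normal cells into healthy, pyknosed or fragmented nuclei, and pyknosed cells into mitotic or apoptotic. The tubulin, mitochondrial-mass and membrane-permeability phenotypes are per cents of healthy-nucleus cells.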
# [1] = 12 h, 1 µM, compound concentration 1 uM, replicate 1
# [2] = 12 h, 1 µM, compound concentration 1 uM, replicate 2
# [3] = 12 h, 10 µM, compound concentration 10 uM, replicate 1
# [4] = 12 h, 10 µM, compound concentration 10 uM, replicate 2
# [5] = 24 h, 1 µM, compound concentration 1 uM, replicate 1
# [6] = 24 h, 1 µM, compound concentration 1 uM, replicate 2
# [7] = 24 h, 10 µM, compound concentration 10 uM, replicate 1
# [8] = 24 h, 10 µM, compound concentration 10 uM, replicate 2
# [9] = 48 h, 1 µM, compound concentration 1 uM, replicate 1
# [10] = 48 h, 1 µM, compound concentration 1 uM, replicate 2
# [11] = 48 h, 10 µM, compound concentration 10 uM, replicate 1
# [12] = 48 h, 10 µM, compound concentration 10 uM, replicate 2
smiles,measurement,setting,value
CCCSc1nc(N[C@@H]2C[C@H]2c2ccc(F)c(F)c2)c2nnn([C@@H]3C[C@H](OCCO)[C@@H](O)[C@H]3O)c2n1 [TICAGRELOR],Population Apoptotic (%),[1],23%
same,Population Fragmented Nuclei (%),[1],11%
same,Population Healthy Nuclei (%),[1],74%
same,Population Hoechst High Intensity Objects (%),[1],6%
same,Population Membrane Permeable-Phenotype (%),[1],4%
same,Population Mitochondria Different-Phenotype (%),[1],21%
same,Population Mitotic Cells (%),[1],76%
same,Population Normal (%),[1],93%
same,Population Pyknosed Nuclei (%),[1],14%
same,Population Tubulin-Different-Phenotype (%),[1],10%
same,Total Cell Count,[1],116
same,Population Apoptotic (%),[2],66%
same,Population Fragmented Nuclei (%),[2],1%
same,Population Healthy Nuclei (%),[2],93%
same,Population Hoechst High Intensity Objects (%),[2],5%
same,Population Membrane Permeable-Phenotype (%),[2],5%
same,Population Mitochondria Different-Phenotype (%),[2],18%
same,Population Mitotic Cells (%),[2],33%
same,Population Normal (%),[2],94%
same,Population Pyknosed Nuclei (%),[2],4%
same,Population Tubulin-Different-Phenotype (%),[2],13%
same,Total Cell Count,[2],82
same,Population Apoptotic (%),[3],87%
same,Population Fragmented Nuclei (%),[3],16%
same,Population Healthy Nuclei (%),[3],64%
same,Population Hoechst High Intensity Objects (%),[3],7%
same,Population Membrane Permeable-Phenotype (%),[3],37%
same,Population Mitochondria Different-Phenotype (%),[3],99%
same,Population Mitotic Cells (%),[3],12%
same,Population Normal (%),[3],92%
same,Population Pyknosed Nuclei (%),[3],19%
same,Population Tubulin-Different-Phenotype (%),[3],100%
same,Total Cell Count,[3],125
same,Population Apoptotic (%),[4],75%
same,Population Fragmented Nuclei (%),[4],7%
same,Population Healthy Nuclei (%),[4],79%
same,Population Hoechst High Intensity Objects (%),[4],11%
same,Population Membrane Permeable-Phenotype (%),[4],43%
same,Population Mitochondria Different-Phenotype (%),[4],98%
same,Population Mitotic Cells (%),[4],25%
same,Population Normal (%),[4],88%
same,Population Pyknosed Nuclei (%),[4],12%
same,Population Tubulin-Different-Phenotype (%),[4],96%
same,Total Cell Count,[4],67
same,Population Apoptotic (%),[5],9%
same,Population Fragmented Nuclei (%),[5],7%
same,Population Healthy Nuclei (%),[5],84%
same,Population Hoechst High Intensity Objects (%),[5],7%
same,Population Membrane Permeable-Phenotype (%),[5],3%
same,Population Mitochondria Different-Phenotype (%),[5],10%
same,Population Mitotic Cells (%),[5],90%
same,Population Normal (%),[5],92%
same,Population Pyknosed Nuclei (%),[5],7%
same,Population Tubulin-Different-Phenotype (%),[5],6%
same,Total Cell Count,[5],116
same,Population Apoptotic (%),[6],57%
same,Population Fragmented Nuclei (%),[6],3%
same,Population Healthy Nuclei (%),[6],87%
same,Population Hoechst High Intensity Objects (%),[6],2%
same,Population Membrane Permeable-Phenotype (%),[6],4%
same,Population Mitochondria Different-Phenotype (%),[6],20%
same,Population Mitotic Cells (%),[6],42%
same,Population Normal (%),[6],97%
same,Population Pyknosed Nuclei (%),[6],8%
same,Population Tubulin-Different-Phenotype (%),[6],11%
same,Total Cell Count,[6],81
same,Population Apoptotic (%),[7],94%
same,Population Fragmented Nuclei (%),[7],18%
same,Population Healthy Nuclei (%),[7],58%
same,Population Hoechst High Intensity Objects (%),[7],6%
same,Population Membrane Permeable-Phenotype (%),[7],55%
same,Population Mitochondria Different-Phenotype (%),[7],100%
same,Population Mitotic Cells (%),[7],5%
same,Population Normal (%),[7],93%
same,Population Pyknosed Nuclei (%),[7],22%
same,Total Cell Count,[7],155
same,Population Apoptotic (%),[8],83%
same,Population Fragmented Nuclei (%),[8],7%
same,Population Healthy Nuclei (%),[8],73%
same,Population Hoechst High Intensity Objects (%),[8],8%
same,Population Membrane Permeable-Phenotype (%),[8],65%
same,Population Mitochondria Different-Phenotype (%),[8],97%
same,Population Mitotic Cells (%),[8],16%
same,Population Normal (%),[8],91%
same,Population Pyknosed Nuclei (%),[8],19%
same,Population Tubulin-Different-Phenotype (%),[8],97%
same,Total Cell Count,[8],80
same,Population Apoptotic (%),[9],69%
same,Population Fragmented Nuclei (%),[9],6%
same,Population Healthy Nuclei (%),[9],87%
same,Population Hoechst High Intensity Objects (%),[9],4%
same,Population Mitochondria Different-Phenotype (%),[9],7%
same,Population Mitotic Cells (%),[9],30%
same,Population Normal (%),[9],95%
same,Population Pyknosed Nuclei (%),[9],5%
same,Population Tubulin-Different-Phenotype (%),[9],3%
same,Total Cell Count,[9],107
same,Population Apoptotic (%),[10],25%
same,Population Fragmented Nuclei (%),[10],4%
same,Population Healthy Nuclei (%),[10],88%
same,Population Hoechst High Intensity Objects (%),[10],3%
same,Population Membrane Permeable-Phenotype (%),[10],2%
same,Population Mitochondria Different-Phenotype (%),[10],12%
same,Population Mitotic Cells (%),[10],75%
same,Population Normal (%),[10],96%
same,Population Pyknosed Nuclei (%),[10],6%
same,Population Tubulin-Different-Phenotype (%),[10],9%
same,Total Cell Count,[10],74
same,Population Apoptotic (%),[11],89%
same,Population Fragmented Nuclei (%),[11],25%
same,Population Healthy Nuclei (%),[11],38%
same,Population Hoechst High Intensity Objects (%),[11],8%
same,Population Membrane Permeable-Phenotype (%),[11],60%
same,Population Mitochondria Different-Phenotype (%),[11],94%
same,Population Mitotic Cells (%),[11],10%
same,Population Normal (%),[11],91%
same,Population Pyknosed Nuclei (%),[11],36%
same,Population Tubulin-Different-Phenotype (%),[11],98%
same,Total Cell Count,[11],230
same,Population Apoptotic (%),[12],71%
same,Population Fragmented Nuclei (%),[12],17%
same,Population Healthy Nuclei (%),[12],60%
same,Population Hoechst High Intensity Objects (%),[12],11%
same,Population Membrane Permeable-Phenotype (%),[12],74%
same,Population Mitochondria Different-Phenotype (%),[12],97%
same,Population Mitotic Cells (%),[12],28%
same,Population Normal (%),[12],88%
same,Population Pyknosed Nuclei (%),[12],21%
same,Population Tubulin-Different-Phenotype (%),[12],97%
same,Total Cell Count,[12],130
